Results on two substances are retold here after ChEMBL document CHEMBL1138514, “Rhodamine inhibitors of P-glycoprotein: an amide/thioamide "switch" for ATPase activity” (J Med Chem, 2009).

For series [1], the system named is CCN(CC)C(=O)c1ccc(-c2c3ccc(=[N+](C)C)cc-3[se]c3cc(N(C)C)ccc23)s1. Nature of the series: not read.
Series [2] has as its system CN(C)c1ccc(-c2c3ccc(=[N+](C)C)cc-3[te]c3cc(N(C)C)ccc23)cc1. The series is described as follows: not read.
Series [3] deals with CN(C)c1ccc2c(-c3ccc(C(=O)O)s3)c3ccc(=[N+](C)C)cc-3[te]c2c1. Nature of the series: not read.
The test system of series [4] is CN(C)c1ccc2c(-c3ccc(C(=O)O)s3)c3ccc(=[N+](C)C)cc-3sc2c1. The series is described as follows: not read.
In series [5] the test system is CN(C)c1ccc2c(-c3ccc(N4CCOCC4)cc3)c3ccc(=[N+](C)C)cc-3sc2c1. The series is described as follows: not read.
Series [6] deals with CN(C)c1ccc2c(-c3ccccc3)c3ccc(=[N+](C)C)cc-3[te]c2c1. Nature of the series: not read.
Series [7] concerns CN(C)c1ccc2c(-c3ccsc3C(=O)O)c3ccc(=[N+](C)C)cc-3[se]c2c1. Nature of the series: not read.
Series [8] relates to CN(C)c1ccc2c(-c3ccsc3C(=O)O)c3ccc(=[N+](C)C)cc-3sc2c1. Nature of the series: not read.
Series [9] relates to CN(C)c1ccc2c(CCCOc3ccccc3)c3ccc(=[N+](C)C)cc-3sc2c1. The series is described as follows: not read.
Series [10] has as its system CN(C)c1cccc(-c2c3ccc(=[N+](C)C)cc-3[se]c3cc(N(C)C)ccc23)c1. Nature of the series: not read.
Series [11] deals with CN(C)c1cccc(-c2c3ccc(=[N+](C)C)cc-3[te]c3cc(N(C)C)ccc23)c1. The series is described as follows: not read.
Series [12] has as its system COc1ccc(-c2c3ccc(=[N+](C)C)cc-3[se]c3cc(N(C)C)ccc23)cc1OC. The series is described as follows: not read.
The subject of series [13] is COc1ccc(-c2c3ccc(=[N+](C)C)cc-3sc3cc(N(C)C)ccc23)cc1OC. The series is described as follows: not read.
Series [14] relates to COc1cccc(-c2c3ccc(=[N+](C)C)cc-3[se]c3cc(N(C)C)ccc23)c1. The series is described as follows: not read.
Series [15] has as its system COc1cccc(-c2c3ccc(=[N+](C)C)cc-3[te]c3cc(N(C)C)ccc23)c1. The series is described as follows: not read.
Series [16] has as its system C[N+](C)=c1ccc2c(-c3ccccc3)c3cc4c5c(c3[te]c-2c1)CCCN5CCC4. The series is described as follows: not read.
Series [17] has as its system CCN(CC)C(=O)c1ccc(-c2c3ccc(=[N+](C)C)cc-3[se]c3cc(N(C)C)ccc23)s1. Nature of the series: (§1) Induction of mouse cysteine-less MDR3 ATPase activity by apparent Michaelis-Menten constant. In a few lines: (§2)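 Isolated P-gp ATPase activity is measured as inorganic phosphate released across a range of rhodamine concentrations. KM is the apparent Michaelis-Menten constant, the concentration giving half-maximal stimulation of ATPase activity.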

The subject of series [18] is CCN(CC)C(=O)c1ccc(-c2c3ccc(=[N+](C)C)cc-3sc3cc(N(C)C)ccc23)s1. The description is as §1. The essentials:
as §2

Series [19] concerns CCN(CC)C(=O)c1ccccc1-c1c2ccc(=[N+](C)C)cc-2sc2cc(N(C)C)ccc12. Described as §1. In a few lines:
as §2

Series [20] concerns CCOC(=O)c1ccc(-c2c3ccc(=[N+](C)C)cc-3sc3cc(N(C)C)ccc23)s1. The series is described as §1. The essentials: as §2
The test system of series [21] is CN(C)c1ccc2c(-c3ccc(CCl)cc3)c3ccc(=[N+](C)C)cc-3oc2c1. The series is described as §1. The essentials:
as §2

Series [22] deals with CN(C)c1ccc2c(-c3ccccc3C(=O)O)c3ccc(=[N+](C)C)cc-3sc2c1. The series is described as §1. The essentials:
as §2

The subject of series [23] is CN(C)c1ccc2c(-c3ccsc3C(=O)O)c3ccc(=[N+](C)C)cc-3[se]c2c1. Described as §1. The essentials:
as §2

Series [24] has as its system CN(C)c1ccc2c(CCCOc3ccccc3)c3ccc(=[N+](C)C)cc-3sc2c1. Described as §1. In a few lines:
as §2

Series [25] concerns COC(=O)c1ccccc1-c1c2ccc(=[N+](C)C)cc-2sc2cc(N(C)C)ccc12. The series is described as §1. The essentials: as §2
Series [26] relates to COc1ccc(-c2c3ccc(=[N+](C)C)cc-3sc3cc(N(C)C)ccc23)cc1OC. The series is described as §1. In a few lines:
as §2

Series [27] deals with COc1cccc(-c2c3ccc(=[N+](C)C)cc-3[se]c3cc(N(C)C)ccc23)c1. Described as §1. The essentials: as §2
In series [28] the test system is COc1ccc(-c2c3ccc(=[N+](C)C)cc-3sc3cc(N(C)C)ccc23)cc1. The series is described as follows: not read.

Turning to “ATP-dependent translocase ABCB1 (Homo sapiens)”, the Km (as a rule, the substrate concentration at which the rate is half of its maximum) was 0.68 µM in series [1]; 9 µM in series [2]; 9.6 µM in series [3]; 140 µM in [4]; 10 µM in series [5]; 8.3 µM in [6]. Besides, the Km turned out to be 56 µM in [7]; 111 µM in series [8]; 3.2 µM in series [9]; 3.5 µM in series [10]; 2 µM in series [11]; 8.3 µM in series [12]. Besides, the Km in series [13] is 4.9 µM; in series [14], 3.3 µM; in [15], 3.2 µM; in series [16], 4.4 µM.

In the case of “ATP-dependent translocase ABCB1 (Mus musculus)”, the Km in series [17] came to 3.6 µM; in series [18], 3.4 µM; in series [19] it was 5.7 µM; in series [20], 156 µM; in series [21] it was 77 µM; in series [22], 56 µM. The Km worked out at 29 µM in series [23]; 6 µM in [24]; 266 µM in series [25]; 35 µM in series [26]; 44 µM in series [27]; 67 µM in [12]. Besides, the Km in series [28] was found to be 75 µM.
